Published values gathered from unrelated publications.
Protocols differ between the studies behind these lines. In brackets after ≈: the same amount, converted by molar mass.

Cc1cccc(CSc2nccc(OCCOc3cc(=O)oc4ccccc34)n2)c1  inhibition (Human coronavirus 229E; cytopathic effect; A549; 12.5 µM): 38.1%
CCCCCC/C=C\CCCCCCCCCC(=O)CP(=O)(O)O  MIC (Enterococcus faecalis; microbial growth; ATCC33186): 12.5 µg/mL (≈ 34.7 µM)
COC1=C2C[C@@H](C)C[C@H](OC)[C@H](O)[C@@H](C)/C=C(\C)[C@H](OC(N)=O)[C@@H](OC)/C=C\C=C(/C)C(=O)NC(=CC1=O)C2=O  IC50 (Human coronavirus 229E; viral replication; Calu-3): 8.71 µM
O=c1cc(OCCCOc2ccnc(SCc3ccc(F)cc3)n2)c2cc(F)ccc2o1  inhibition (Human coronavirus 229E; cytopathic effect; A549; 6.25 µM): 34.9%
CC[C@H](C)C[C@H](C)CCCCCCCCC(=O)N[C@H]1C[C@@H](O)[C@@H](NCCN)NC(=O)[C@@H]2[C@@H](O)CCN2C(=O)[C@H]([C@H](O)CCN)NC(=O)[C@H]([C@H](O)[C@@H](O)c2ccc(O)cc2)NC(=O)[C@@H]2C[C@@H](O)CN2C(=O)[C@H]([C@@H](C)O)NC1=O  MIC50 (Aspergillus fumigatus; microbial growth, broth dilution; MF5668): 0.016 µg/mL (≈ 0.0146 µM)
C=CCCCCCCCCC(=O)C(F)(F)P(=O)(O)O  MIC (Enterococcus faecalis; microbial growth; ATCC33186): > 200 µg/mL
CC(C)[C@H](NC(=O)[C@H](CCCNC(=N)N)NC(=O)N[C@@H](Cc1ccccc1)C(=O)O)C(=O)N[C@H](C=O)CCCNC(=N)N  IC50 (Human coronavirus 229E; viral replication; Huh7.5): 1.57 µM
COc1ccccc1NC(=O)/C=C/c1ccc2c(c1)C=CC(C)(C)O2  viability (rat Primary cortical neuron; cell growth or viability, MTT; 1 µM, 12 h): 83%
O=C(CCCCC1CCCCC1)NP(=O)(O)O  MIC (Enterococcus faecalis; microbial growth; ATCC33186): > 200 µg/mL
CCOC(=O)C1=C[C@@H](OC(CC)CC)[C@H](NC(C)=O)[C@@H](N)C1  IC50 (Human coronavirus 229E; viral replication; A549): 7.65 µM
Nc1ncnc2c([C@@H]3N[C@H](CO)[C@@H](O)[C@H]3O)c[nH]c12  inhibition (Japanese encephalitis virus; viral replication, inhibitor; Vero 76; 9.5 µM): 9.8%
O=C(Cc1ccc2ccccc2c1)N[C@@H](Cc1ccccc1)C(=O)N[C@H](Cc1ccccc1)C(=O)N[C@@H](Cc1ccc(OP(=O)(O)O)cc1)C(=O)O  IC50 (HeLa; cell growth or viability, MTT; 48 h): > 500 µM
CCCCCC/C=C\CCCCCCCCCC(=O)NP(=O)(O)O  MIC (Enterococcus faecalis; microbial growth; ATCC33186): 200 µg/mL (≈ 553 µM)
COc1cc2c(cc1O)CCN[C@]21CS[C@@H]2c3c(OC(C)=O)c(C)c4c(c3[C@H](COC1=O)N1[C@@H]2[C@H]2c3c(cc(C)c(OC)c3O)C[C@@H]([C@@H]1C#N)N2C)OCO4  IC50 (Human coronavirus 229E; viral replication; Calu-3): 0.253 µM
COc1ccc(N2CCN(C(=O)/C=C/c3ccc4c(c3)C=CC(C)(C)O4)CC2)cc1  viability (rat Primary cortical neuron; cell growth or viability, MTT; 1 µM, 12 h): 75%
O=C(CCCCC1CCCCC1)CP(=O)(O)O  MIC (Enterococcus faecalis; microbial growth; ATCC33186): > 200 µg/mL
COc1c(C)c2c(c(O)c1C/C=C(\C)CCC(=O)O)C(=O)OC2  IC50 (Human coronavirus 229E; viral replication; Calu-3): 2.11 µM
COc1cccc(NC(=O)/C=C/c2ccc3c(c2)C=CC(C)(C)O3)c1  viability (rat Primary cortical neuron; cell growth or viability, MTT; 1 µM, 12 h): 87%
